Measured values as given in PubChem BioAssay AID624397 (The Scripps Research Institute Molecular Screening Center, 2012).

Test system: MCF7 proliferation, sulforhodamine B absorbance, 7-10 days
Test: breast cancer cell growth suppression – MCF7, absorbance, set 2, counter-screen for AHR activator project, late-stage follow-up (AID 624397)
Method in brief: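 System: MCF7 human ER-positive breast cancer cells; Buffer or medium: a-MEM growth medium with 10% fetal bovine serum; Timing: dosing from 24 h after plating, renewed every 48 h, 37 °C; Measured by: SRB absorbance at 490 nm, 650 nm background removed; Repeats: at least triplicates.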

Q: For `Cc1ccc(-c2cc(-c3ccc(F)cc3)n[nH]2)c(O)c1`, which IC50 is on record?
A: 3 µM

Q: With `Cc1ccc(-c2cc(-c3ccc(Cl)cc3)n[nH]2)c(O)c1` as the compound, how does the IC50 read?
A: 3 µM

Q: Which IC50 does the source give for `Cc1ccc(-c2cc(-c3cccc(F)c3)n[nH]2)c(O)c1` here?
A: 3 µM
